The values below come from ChEMBL document CHEMBL1129377, “Synthesis, structure-activity relationships, and the effect of polyethylene glycol on inhibitors of phosphatidylinositol-specific phospholipase C from Bacillus cereus” (J Med Chem, 1996).

pIC50: −log10 of the molar value. Bounds are passed on as bounds.

The nature of experiment [1]: Inhibition of Phosphoinositide specific phospholipase C (PI-PLC) from Bacillus cereus on the internal face of the cell membrane. Summed up: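 Single-phase aqueous assay: recombinant B. cereus PI-PLC, final 5 nM, with 0.25 mM NPIP in 100 mM HEPES, 1 mM EDTA, pH 7, 0.008% PEG-8000, 25 °C. Inhibitor kept at least tenfold below cmc and added before substrate and enzyme. Initial rates at 399 nm over 4 min. IC50 is the mean of two experiments. Ki came from varying NPIP 0.1-0.5 mM at two inhibitor levels, fitted to competitive inhibition.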

Experiment [2] relates to Bacillus cereus. Kind of experiment: Compound was tested for the inhibition of Phosphoinositide specific phospholipase C (PI-PLC) in the presence of buffer at concentration of 40.0 mM. Further details: scale not given: the % may be the effect or the level left. Summed up:
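Recombinant B. cereus PI-PLC, final 5 nM, with 0.25 mM NPIP (D-enantiomer) in 100 mM HEPES, 1 mM EDTA, pH 7, no PEG-600, 25 °C. Inhibitor added a few minutes before substrate and enzyme. Activity normalized to uninhibited control; mean of at least two separate experiments.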

Experiment [3] relates to Bacillus cereus. Kind of experiment: Compound was tested for the inhibition of Phosphatidylinositol-Specific Phospholipase C (PI-PLC) in the presence of PEG-600 at concentration of 40.0 mM. The arrangement: scale not given: the % may be the effect or the level left. Summed up: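 Recombinant B. cereus PI-PLC (E. coli periplasmic prep), final 5 nM, with 0.25 mM NPIP (D-enantiomer) in 90% crystallization precipitant solution (33% PEG-600, 0.16 M trisodium citrate-HCl pH 7.35, 46 mM HEPES pH 7), 25 °C. Inhibitor preincubated a few minutes before substrate and enzyme. p-Nitrophenolate followed at 399 nm for 4 min; activity normalized to uninhibited control.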

As for `O[C@H]1[C@@H](O)[C@@H](O)[C@@H](O)[C@@H](O)[C@@H]1O`, in experiment [1], the pIC50 was 2.70. `CCCCCCCCOCC(COP(=O)(O)OC)OCCCCCCCC` (stereo not drawn) showed a negative logarithm of the IC50 (pIC50) in experiment [1] of 4.92. Moreover, the Activity in experiment [2] was found to be 14%; in experiment [3] (0.17 mM, in the assay text read “0.17 mM” for “40.0 mM”) it was 102%. On to `CCCCCCOCC(CCP(=O)(O)OC1C(O)C(O)C(O)C(O)C1O)OCCCCCC` (stereo not drawn), for which the negative-log IC50 (pIC50) in experiment [1] was 4.74. Besides, the Activity in experiment [2] stood at 25%; in experiment [3] (0.25 mM, in the assay text read “0.25 mM” for “40.0 mM”), 100%.

In turn, `O=P(O)(O)OC1C(O)C(O)C(O)C(O)C1O` (stereo in doubt; form 1) [listing 1 of 2 here] had a pIC50 in experiment [1] of 4.37. Take `O=P(O)(O)OC1C(O)C(O)C(O)C(O)C1O` (stereo in doubt; form 2): the pIC50 in experiment [1] was 4.25. Still for that read-out and setting: as for `CCCCCCOCC(CC(F)(F)P(=O)(O)O)OCCCCCC` (stereo not drawn), the figure is 4.35.

As to `O=P(O)(O)OC1C(O)C(O)C(O)C(O)C1O` (stereo in doubt; form 1) [listing 2 of 2 here], the Activity in experiment [2] stood at 69%; in experiment [3] (16.0 mM, in the assay text read “16.0 mM” for “40.0 mM”), 56%.

In the case of `O=C1C(O)C(O)C(O)C(O)C1O` (stereo in doubt), the negative logarithm of the IC50 (pIC50) in experiment [1] was 3.88. `CCCCCCOCC(CCP(=O)(O)OC)OCCCCCC` (stereo not drawn) had a pIC50 in experiment [1] of 4.64. Regarding `O[C@H]1[C@H](O)[C@@H](O)[C@H](O)[C@@H](O)[C@@H]1O` [SCYLLITOL], the negative-log IC50 (pIC50) in experiment [1] was 0.39.

The molecule `CCCCCCOCC(COP(=O)(O)OC)OCCCCCC` (stereo not drawn) showed a negative logarithm of the IC50 (pIC50) in experiment [1] of 4.28.

As for `O[C@@H]1[C@H](O)[C@@H](O)[C@@H](O)[C@@]2(CO2)[C@@H]1O`, the pIC50 in experiment [1] was less than 1.30. Consider `CCCCCCOCC(CC(F)(F)P(=O)(O)OC1C(O)C(O)C(O)C(O)C1O)OCCCCCC` (stereo not drawn), for which, in experiment [1], the negative-log IC50 (pIC50) is 4.47.

For `CCCCCCOCC(COP(=O)(O)O)OCCCCCC` (stereo not drawn), in experiment [1], the pIC50 was 4.26. `O=P1(O)OC2C(O)C(O)C(O)C(O)C2O1` (stereo not drawn) gave a pIC50 in experiment [1] of 0.87. Consider `CCCCCOCC(COP(=O)(O)OC)OCCCCC` (stereo not drawn), for which, in experiment [1], the pIC50 is 3.63. `CCCCCCOCC(CCP(=O)(O)O)OCCCCCC` (stereo not drawn) gave a negative logarithm of the IC50 (pIC50) in experiment [1] of 4.22. Consider `O=C1C(O)C(O)C(O)C(O)C1O` (racemic), for which the negative-log IC50 (pIC50) in experiment [1] is 5.52.

As to `O[C@H]1[C@H](O)[C@@H](O)[C@H](O)[C@@H](O)[C@H]1O` [INOSITOL], the negative-log IC50 (pIC50) in experiment [1] was 2.00. Besides, the Activity in experiment [2] is 18%; in experiment [3] (40.0 mM) it was 22%. As for `CCCCCC(=O)OCC(COP(=O)(O)O)OC(=O)CCCCC` (stereo not drawn), the pIC50 in experiment [1] was 3.73. For the molecule `CCCCCC(=O)OCC(COP(=O)(O)OC)OC(=O)CCCCC` (stereo not drawn), the negative logarithm of the IC50 (pIC50) in experiment [1] was 3.93.
